# Source: ChEMBL document CHEMBL1146375, “Synthetic studies on novel benzimidazolopeptides with antimicrobial, cytotoxic and anthelmintic potential” (2007)
# Test system: Escherichia coli
# Experiment: Antibacterial activity against Escherichia coli NCIM 2065 after 18 hrs by disc diffusion method
# Type: functional
# Settings: not given
# Method in brief: (§1)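 Modified Kirby-Bauer disc diffusion. Plates inoculated with spore suspension (about 6 × 10⁴ spores mL^-1). Sterile 6 mm paper discs carried test samples at 10 mg mL^-1; ciprofloxacin disc as reference, DMF disc as negative control. Plates held 18 h at 37 °C. Inhibition zone diameters (mm) averaged over triplicate sets.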
row,Structure (SMILES),inhibition zone (IZ)
1,Cc1cc2nc(-c3ccc(C(=O)N[C@@H](CC(C)C)C(=O)NCC(=O)O)cc3)[nH]c2cc1C,17 mm
2,Cc1cc2nc(-c3c(I)cc(C(=O)N[C@@H](C)C(=O)N[C@@H](Cc4ccc(O)cc4)C(=O)NCC(=O)O)cc3I)[nH]c2cc1C,18 mm

# Test system: Candida albicans
# Experiment: Antifungal activity against Candida albicans MUCC 29 after 48 hrs by disc diffusion method
# Type: functional
# Settings: not given
# Method in brief: (§2)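 Agar well diffusion on plates inoculated with spore suspension in normal saline from cultures on Sabouraud's broth. Wells punched and loaded with test samples or griseofulvin at 10 mg mL^-1, with DMSO as negative control. Incubated 48 h at 37 °C.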
row,Structure (SMILES),inhibition zone (IZ)
1,Cc1cc2nc(-c3ccc(C(=O)N[C@@H](CC(C)C)C(=O)NCC(=O)O)cc3)[nH]c2cc1C,19 mm
2,Cc1cc2nc(-c3c(I)cc(C(=O)N[C@@H](C)C(=O)N[C@@H](Cc4ccc(O)cc4)C(=O)NCC(=O)O)cc3I)[nH]c2cc1C,16 mm

# Test system: Escherichia coli
# Experiment: Antibacterial activity against Escherichia coli NCIM 2065 after 18 hrs by tube dilution method
# Type: functional
# Settings: NCIM 2065, 18 h
row,Structure (SMILES),MIC
1,Cc1cc2nc(-c3ccc(C(=O)N[C@@H](CC(C)C)C(=O)NCC(=O)O)cc3)[nH]c2cc1C,12.5 µg/mL
2,Cc1cc2nc(-c3c(I)cc(C(=O)N[C@@H](C)C(=O)N[C@@H](Cc4ccc(O)cc4)C(=O)NCC(=O)O)cc3I)[nH]c2cc1C,12.5 µg/mL

# Test system: Staphylococcus aureus
# Experiment: Antibacterial activity against Staphylococcus aureus NCIM 2079 after 18 hrs by tube dilution method
# Type: functional
# Settings: NCIM 2079, 18 h
# Method in brief: (§3)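 Tube dilution MIC. Stock diluted in sterile broth to seven concentrations from 200 to 3.1 […]. Each tube inoculated with one loopful of test bacterium and incubated 18 h at 37 °C. MIC read from presence or absence of growth.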
row,Structure (SMILES),MIC
1,Cc1cc2nc(-c3ccc(C(=O)N[C@@H](CC(C)C)C(=O)NCC(=O)O)cc3)[nH]c2cc1C,12.5 µg/mL
2,Cc1cc2nc(-c3c(I)cc(C(=O)N[C@@H](C)C(=O)N[C@@H](Cc4ccc(O)cc4)C(=O)NCC(=O)O)cc3I)[nH]c2cc1C,12.5 µg/mL

# Test system: Pontoscolex corethrurus
# Experiment: Anthelmintic activity against Pontoscolex corethrurus ICARBC 408 assessed as mean death time
# Type: functional
# Settings: not given
# Method in brief: (§4)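 Earthworms exposed to test suspensions at 2 mg mL−1, prepared by triturating compound with Tween 80 (0.5%) and distilled water, stirring 30 min, then diluting to 0.2% w/v. Mebendazole suspension was made the same way. Death was confirmed by moving worms into 50 °C warm water and looking for movement. Mean death time (min) taken from triplicate sets.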
row,Structure (SMILES),Time
1,Cc1cc2nc(-c3ccc(C(=O)N[C@@H](CC(C)C)C(=O)NCC(=O)O)cc3)[nH]c2cc1C,48.39 min
2,Cc1cc2nc(-c3c(I)cc(C(=O)N[C@@H](C)C(=O)N[C@@H](Cc4ccc(O)cc4)C(=O)NCC(=O)O)cc3I)[nH]c2cc1C,47.45 min

# Test system: Microsporum audouinii
# Experiment: Antifungal activity against Microsporum audouinii MUCC 545 after 48 hrs by tube dilution method
# Type: functional
# Settings: not given
# Method in brief: (§5)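 Tube dilution MIC as for bacteria (seven concentrations, 200–3.1 […]), with DMSO in place of DMF. Tubes inoculated with fungal culture and incubated 48 h at 37 °C. MIC read from presence or absence of growth.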
row,Structure (SMILES),MIC
1,Cc1cc2nc(-c3ccc(C(=O)N[C@@H](CC(C)C)C(=O)NCC(=O)O)cc3)[nH]c2cc1C,25 µg/mL
2,Cc1cc2nc(-c3c(I)cc(C(=O)N[C@@H](C)C(=O)N[C@@H](Cc4ccc(O)cc4)C(=O)NCC(=O)O)cc3I)[nH]c2cc1C,12.5 µg/mL

# Test system: Staphylococcus aureus
# Experiment: Antibacterial activity against Staphylococcus aureus NCIM 2079 after 18 hrs by disc diffusion method
# Type: functional
# Settings: not given
# Method in brief: as §1
row,Structure (SMILES),inhibition zone (IZ)
1,Cc1cc2nc(-c3ccc(C(=O)N[C@@H](CC(C)C)C(=O)NCC(=O)O)cc3)[nH]c2cc1C,10 mm
2,Cc1cc2nc(-c3c(I)cc(C(=O)N[C@@H](C)C(=O)N[C@@H](Cc4ccc(O)cc4)C(=O)NCC(=O)O)cc3I)[nH]c2cc1C,13 mm

# Test system: Trichophyton benhamiae
# Experiment: Antifungal activity against Trichophyton mentagrophytes MUCC 665 after 48 hrs by tube dilution method
# Type: functional, Arthroderma benhamiae
# Settings: not given
# Method in brief: as §5
row,Structure (SMILES),MIC
1,Cc1cc2nc(-c3ccc(C(=O)N[C@@H](CC(C)C)C(=O)NCC(=O)O)cc3)[nH]c2cc1C,6 µg/mL
2,Cc1cc2nc(-c3c(I)cc(C(=O)N[C@@H](C)C(=O)N[C@@H](Cc4ccc(O)cc4)C(=O)NCC(=O)O)cc3I)[nH]c2cc1C,12.5 µg/mL

# Test system: Pontoscolex corethrurus
# Experiment: Anthelmintic activity against Pontoscolex corethrurus ICARBC 408 assessed as mean paralyzing time
# Type: functional
# Settings: not given
# Method in brief: (§6)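 Earthworms exposed to test suspensions at 2 mg mL^-1 (0.2% w/v), made by triturating compound with Tween 80 (0.5%) and distilled water, then mechanically stirred 30 min. Mebendazole suspension prepared alike as reference. Paralysis and death times recorded; death confirmed by no movement in 50 °C water. Means from triplicate sets.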
row,Structure (SMILES),Time
1,Cc1cc2nc(-c3ccc(C(=O)N[C@@H](CC(C)C)C(=O)NCC(=O)O)cc3)[nH]c2cc1C,36.61 min
2,Cc1cc2nc(-c3c(I)cc(C(=O)N[C@@H](C)C(=O)N[C@@H](Cc4ccc(O)cc4)C(=O)NCC(=O)O)cc3I)[nH]c2cc1C,35.42 min

# Test system: Trichophyton benhamiae
# Experiment: Antifungal activity against Trichophyton mentagrophytes MUCC 665 after 48 hrs by disc diffusion method
# Type: functional, Arthroderma benhamiae
# Settings: not given
# Method in brief: as §2
row,Structure (SMILES),inhibition zone (IZ)
1,Cc1cc2nc(-c3ccc(C(=O)N[C@@H](CC(C)C)C(=O)NCC(=O)O)cc3)[nH]c2cc1C,14 mm
2,Cc1cc2nc(-c3c(I)cc(C(=O)N[C@@H](C)C(=O)N[C@@H](Cc4ccc(O)cc4)C(=O)NCC(=O)O)cc3I)[nH]c2cc1C,15 mm

# Test system: not listed separately
# Experiment: Anthelmintic activity against Megascoplex konkanensis ICARBC 211 assessed as mean paralyzing time
# Type: functional
# Settings: not given
# Method in brief: as §6
row,Structure (SMILES),TIME
1,Cc1cc2nc(-c3ccc(C(=O)N[C@@H](CC(C)C)C(=O)NCC(=O)O)cc3)[nH]c2cc1C,0.438 h
2,Cc1cc2nc(-c3c(I)cc(C(=O)N[C@@H](C)C(=O)N[C@@H](Cc4ccc(O)cc4)C(=O)NCC(=O)O)cc3I)[nH]c2cc1C,0.454 h

# Test system: Eudrilus
# Experiment: Anthelmintic activity against Eudrilus sp. assessed as mean paralyzing time
# Type: functional
# Settings: not given
# Method in brief: as §6
row,Structure (SMILES),Time
1,Cc1cc2nc(-c3ccc(C(=O)N[C@@H](CC(C)C)C(=O)NCC(=O)O)cc3)[nH]c2cc1C,32.8 min
2,Cc1cc2nc(-c3c(I)cc(C(=O)N[C@@H](C)C(=O)N[C@@H](Cc4ccc(O)cc4)C(=O)NCC(=O)O)cc3I)[nH]c2cc1C,26.25 min

# Test system: Pseudomonas aeruginosa
# Experiment: Antibacterial activity against Pseudomonas aeruginosa NCIM 2034 after 18 hrs by tube dilution method
# Type: functional
# Settings: NCIM 2034, 18 h
# Method in brief: as §3
row,Structure (SMILES),MIC
1,Cc1cc2nc(-c3ccc(C(=O)N[C@@H](CC(C)C)C(=O)NCC(=O)O)cc3)[nH]c2cc1C,6 µg/mL
2,Cc1cc2nc(-c3c(I)cc(C(=O)N[C@@H](C)C(=O)N[C@@H](Cc4ccc(O)cc4)C(=O)NCC(=O)O)cc3I)[nH]c2cc1C,6 µg/mL

# Test system: Aspergillus niger
# Experiment: Antifungal activity against Aspergillus niger MUCC 177 after 48 hrs by disc diffusion method
# Type: functional
# Settings: not given
# Method in brief: as §2
row,Structure (SMILES),inhibition zone (IZ)
1,Cc1cc2nc(-c3ccc(C(=O)N[C@@H](CC(C)C)C(=O)NCC(=O)O)cc3)[nH]c2cc1C,17 mm
2,Cc1cc2nc(-c3c(I)cc(C(=O)N[C@@H](C)C(=O)N[C@@H](Cc4ccc(O)cc4)C(=O)NCC(=O)O)cc3I)[nH]c2cc1C,15 mm

# Test system: not listed separately
# Experiment: Anthelmintic activity against Megascoplex konkanensis ICARBC 211 assessed as mean death time
# Type: functional
# Settings: not given
# Method in brief: as §6
row,Structure (SMILES),TIME
1,Cc1cc2nc(-c3ccc(C(=O)N[C@@H](CC(C)C)C(=O)NCC(=O)O)cc3)[nH]c2cc1C,0.671 h
2,Cc1cc2nc(-c3c(I)cc(C(=O)N[C@@H](C)C(=O)N[C@@H](Cc4ccc(O)cc4)C(=O)NCC(=O)O)cc3I)[nH]c2cc1C,0.676 h

# Test system: Microsporum audouinii
# Experiment: Antifungal activity against Microsporum audouinii MUCC 545 after 48 hrs by disc diffusion method
# Type: functional
# Settings: not given
# Method in brief: as §2
row,Structure (SMILES),inhibition zone (IZ)
1,Cc1cc2nc(-c3ccc(C(=O)N[C@@H](CC(C)C)C(=O)NCC(=O)O)cc3)[nH]c2cc1C,11 mm
2,Cc1cc2nc(-c3c(I)cc(C(=O)N[C@@H](C)C(=O)N[C@@H](Cc4ccc(O)cc4)C(=O)NCC(=O)O)cc3I)[nH]c2cc1C,9 mm

# Test system: Candida albicans
# Experiment: Antifungal activity against Candida albicans MUCC 29 after 48 hrs by tube dilution method
# Type: functional
# Settings: not given
# Method in brief: as §5
row,Structure (SMILES),MIC
1,Cc1cc2nc(-c3ccc(C(=O)N[C@@H](CC(C)C)C(=O)NCC(=O)O)cc3)[nH]c2cc1C,6 µg/mL
2,Cc1cc2nc(-c3c(I)cc(C(=O)N[C@@H](C)C(=O)N[C@@H](Cc4ccc(O)cc4)C(=O)NCC(=O)O)cc3I)[nH]c2cc1C,6 µg/mL

# Test system: Eudrilus
# Experiment: Anthelmintic activity against Eudrilus sp. assessed as mean death time
# Type: functional
# Settings: not given
# Method in brief: as §4
row,Structure (SMILES),Time
1,Cc1cc2nc(-c3ccc(C(=O)N[C@@H](CC(C)C)C(=O)NCC(=O)O)cc3)[nH]c2cc1C,40.24 min
2,Cc1cc2nc(-c3c(I)cc(C(=O)N[C@@H](C)C(=O)N[C@@H](Cc4ccc(O)cc4)C(=O)NCC(=O)O)cc3I)[nH]c2cc1C,45.22 min

# Test system: Pseudomonas aeruginosa
# Experiment: Antibacterial activity against Pseudomonas aeruginosa NCIM 2034 after 18 hrs by disc diffusion method
# Type: functional
# Settings: not given
# Method in brief: as §1
row,Structure (SMILES),inhibition zone (IZ)
1,Cc1cc2nc(-c3ccc(C(=O)N[C@@H](CC(C)C)C(=O)NCC(=O)O)cc3)[nH]c2cc1C,23 mm
2,Cc1cc2nc(-c3c(I)cc(C(=O)N[C@@H](C)C(=O)N[C@@H](Cc4ccc(O)cc4)C(=O)NCC(=O)O)cc3I)[nH]c2cc1C,23 mm

# Test system: Bacillus subtilis
# Experiment: Antibacterial activity against Bacillus subtilis NCIM 2063 after 18 hrs by tube dilution method
# Type: functional
# Settings: NCIM 2063, 18 h
# Method in brief: as §3
row,Structure (SMILES),MIC
1,Cc1cc2nc(-c3ccc(C(=O)N[C@@H](CC(C)C)C(=O)NCC(=O)O)cc3)[nH]c2cc1C,6 µg/mL
2,Cc1cc2nc(-c3c(I)cc(C(=O)N[C@@H](C)C(=O)N[C@@H](Cc4ccc(O)cc4)C(=O)NCC(=O)O)cc3I)[nH]c2cc1C,6 µg/mL

# Test system: Bacillus subtilis
# Experiment: Antibacterial activity against Bacillus subtilis NCIM 2063 after 18 hrs by disc diffusion method
# Type: functional
# Settings: not given
# Method in brief: as §1
row,Structure (SMILES),inhibition zone (IZ)
1,Cc1cc2nc(-c3ccc(C(=O)N[C@@H](CC(C)C)C(=O)NCC(=O)O)cc3)[nH]c2cc1C,13 mm
2,Cc1cc2nc(-c3c(I)cc(C(=O)N[C@@H](C)C(=O)N[C@@H](Cc4ccc(O)cc4)C(=O)NCC(=O)O)cc3I)[nH]c2cc1C,16 mm
